Experiment [1] deals with T1, Aurora kinase A (Homo sapiens) (UniProt O14965).
T1 sequence (whole entry): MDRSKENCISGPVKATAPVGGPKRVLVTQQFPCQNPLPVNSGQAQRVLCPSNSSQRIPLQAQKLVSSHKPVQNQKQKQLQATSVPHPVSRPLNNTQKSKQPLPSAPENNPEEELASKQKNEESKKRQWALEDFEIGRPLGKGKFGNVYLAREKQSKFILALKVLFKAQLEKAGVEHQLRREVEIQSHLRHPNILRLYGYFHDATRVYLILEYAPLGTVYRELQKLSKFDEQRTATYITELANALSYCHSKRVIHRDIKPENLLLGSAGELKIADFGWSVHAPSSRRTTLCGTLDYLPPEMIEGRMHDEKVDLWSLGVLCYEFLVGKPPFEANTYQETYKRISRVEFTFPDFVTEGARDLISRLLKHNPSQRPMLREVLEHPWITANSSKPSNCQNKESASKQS
In words: Inhibition of AurA ATP labeling site in human Huh-7 cell lysate at 1 uM by KiNativ Profiling analysis relative to control. The class given is subcellular.

The target of experiment [2] is T2, Serine/threonine-protein kinase 3 (Homo sapiens) (UniProt Q13188).
T2 sequence (whole entry): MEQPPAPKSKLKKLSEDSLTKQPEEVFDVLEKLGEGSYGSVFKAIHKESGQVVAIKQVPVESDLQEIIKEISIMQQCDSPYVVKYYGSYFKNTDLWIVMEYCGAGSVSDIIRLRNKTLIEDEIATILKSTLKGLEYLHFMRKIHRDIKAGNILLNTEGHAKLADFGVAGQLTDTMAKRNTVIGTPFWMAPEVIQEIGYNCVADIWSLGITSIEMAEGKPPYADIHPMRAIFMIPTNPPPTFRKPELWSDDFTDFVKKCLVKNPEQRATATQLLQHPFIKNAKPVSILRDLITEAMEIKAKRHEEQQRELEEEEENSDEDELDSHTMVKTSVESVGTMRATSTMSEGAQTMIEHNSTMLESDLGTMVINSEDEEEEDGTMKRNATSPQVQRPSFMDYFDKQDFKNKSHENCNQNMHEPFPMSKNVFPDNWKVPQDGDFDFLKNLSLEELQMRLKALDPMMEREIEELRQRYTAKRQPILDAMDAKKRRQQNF
In words: Inhibition of MST2 Lys2 labeling site harbouring IHRDIKAGNILLNTEGHAK in human Huh-7 cells at 1 uM by KiNativ Profiling analysis relative to control. The class given is cell-based.

The target of experiment [3] is Activin receptor type-1-like (Homo sapiens) (UniProt P37023). The experiment can be described thus: Inhibition of ACVRL1 (unknown origin) at 1 uM by Ambit Kinomescan binding assay relative to control.
The target in experiment [4] is Cyclin-dependent kinase 11B (Homo sapiens) (UniProt P21127). The experiment can be described thus: Inhibition of CDK11 (unknown origin) at 1 uM by Ambit Kinomescan binding assay relative to control.
Cyclin-dependent kinase 11B (Homo sapiens), sequence (P21127 whole entry): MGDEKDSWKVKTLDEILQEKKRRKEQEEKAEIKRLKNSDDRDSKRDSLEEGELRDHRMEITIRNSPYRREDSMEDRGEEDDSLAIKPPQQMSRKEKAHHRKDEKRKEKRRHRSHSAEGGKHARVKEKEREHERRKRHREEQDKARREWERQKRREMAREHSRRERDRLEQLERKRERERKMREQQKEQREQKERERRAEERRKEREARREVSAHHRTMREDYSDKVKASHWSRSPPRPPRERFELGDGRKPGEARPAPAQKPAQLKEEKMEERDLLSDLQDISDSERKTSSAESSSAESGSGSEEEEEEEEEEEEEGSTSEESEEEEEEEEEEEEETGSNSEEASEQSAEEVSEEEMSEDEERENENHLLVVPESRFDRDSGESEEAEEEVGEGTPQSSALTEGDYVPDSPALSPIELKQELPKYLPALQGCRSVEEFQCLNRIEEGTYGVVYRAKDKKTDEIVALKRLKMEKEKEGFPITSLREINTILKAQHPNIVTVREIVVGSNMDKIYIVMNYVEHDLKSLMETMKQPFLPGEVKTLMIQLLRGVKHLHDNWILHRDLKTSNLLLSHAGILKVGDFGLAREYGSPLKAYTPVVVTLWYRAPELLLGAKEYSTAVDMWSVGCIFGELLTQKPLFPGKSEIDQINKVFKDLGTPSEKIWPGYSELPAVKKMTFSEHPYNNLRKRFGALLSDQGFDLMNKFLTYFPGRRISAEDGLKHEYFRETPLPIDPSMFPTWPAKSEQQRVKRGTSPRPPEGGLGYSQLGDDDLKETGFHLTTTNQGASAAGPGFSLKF
The target in experiment [5] is Serine/threonine-protein kinase 24 (Homo sapiens) (UniProt Q9Y6E0). The experiment can be described thus: Inhibition of MST3 (unknown origin) at 1 uM by Ambit Kinomescan binding assay relative to control.
Serine/threonine-protein kinase 24 (Homo sapiens), sequence (Q9Y6E0 whole entry, looked up): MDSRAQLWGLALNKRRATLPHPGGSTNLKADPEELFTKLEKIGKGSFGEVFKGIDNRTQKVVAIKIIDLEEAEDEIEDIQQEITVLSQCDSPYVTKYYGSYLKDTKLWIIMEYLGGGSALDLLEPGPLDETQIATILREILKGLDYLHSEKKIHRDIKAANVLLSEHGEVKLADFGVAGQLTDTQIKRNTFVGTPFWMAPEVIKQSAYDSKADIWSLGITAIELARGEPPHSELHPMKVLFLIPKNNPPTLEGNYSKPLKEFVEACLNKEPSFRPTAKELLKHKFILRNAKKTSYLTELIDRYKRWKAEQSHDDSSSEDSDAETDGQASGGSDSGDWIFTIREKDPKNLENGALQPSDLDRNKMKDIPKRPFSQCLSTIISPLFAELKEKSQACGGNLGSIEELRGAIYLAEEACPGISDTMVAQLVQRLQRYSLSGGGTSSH
For experiment [6], the target named is T3, Serine/threonine-protein kinase STK11 (Homo sapiens) (UniProt Q15831).
T3 sequence (whole entry): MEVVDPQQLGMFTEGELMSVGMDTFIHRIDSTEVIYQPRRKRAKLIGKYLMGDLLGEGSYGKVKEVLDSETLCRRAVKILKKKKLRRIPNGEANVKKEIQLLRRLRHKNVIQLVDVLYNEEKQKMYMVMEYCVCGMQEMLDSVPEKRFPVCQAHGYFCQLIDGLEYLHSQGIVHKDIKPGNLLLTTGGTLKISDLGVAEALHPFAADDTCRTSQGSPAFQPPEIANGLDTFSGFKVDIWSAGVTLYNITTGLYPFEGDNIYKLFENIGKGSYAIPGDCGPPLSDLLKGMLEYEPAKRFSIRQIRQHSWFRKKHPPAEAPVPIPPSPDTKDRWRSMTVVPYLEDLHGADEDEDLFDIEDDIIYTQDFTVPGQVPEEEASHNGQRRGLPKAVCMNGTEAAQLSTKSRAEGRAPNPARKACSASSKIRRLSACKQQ
In words: Inhibition of LKB1 Lys2 labeling site in human A-375 cells at 5 uM by KiNativ Profiling analysis relative to control. The class given is cell-based.

In experiment [7] the target is Microtubule-associated serine/threonine-protein kinase 4 (Homo sapiens) (UniProt O15021). In words: Inhibition of MAST4 Lys2 labeling site in human A-375 cells at 5 uM by KiNativ Profiling analysis relative to control. It counts as cell-based. Put shortly:
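Live A375 melanoma cells were treated with compound at 5 or 0.5 μM, then lysed. Lysates were labeled with a lysine-reactive ATP or ADP-biotin probe. Read-out was the compound's protection of kinase labeling sites from probe labeling (KiNativ).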

Experiment [8] addresses Dual specificity protein kinase CLK1 (Homo sapiens) (UniProt P49759). The experiment can be described thus: Inhibition of CLK1 (unknown origin) at 1 uM by Ambit Kinomescan binding assay relative to control; values are per cent of control.
In experiment [9] the target is Maternal embryonic leucine zipper kinase (Homo sapiens) (UniProt Q14680). In words: Inhibition of MELK (unknown origin) at 10 uM by Ambit Kinomescan binding assay.
Maternal embryonic leucine zipper kinase (Homo sapiens), sequence (Q14680 whole entry, looked up): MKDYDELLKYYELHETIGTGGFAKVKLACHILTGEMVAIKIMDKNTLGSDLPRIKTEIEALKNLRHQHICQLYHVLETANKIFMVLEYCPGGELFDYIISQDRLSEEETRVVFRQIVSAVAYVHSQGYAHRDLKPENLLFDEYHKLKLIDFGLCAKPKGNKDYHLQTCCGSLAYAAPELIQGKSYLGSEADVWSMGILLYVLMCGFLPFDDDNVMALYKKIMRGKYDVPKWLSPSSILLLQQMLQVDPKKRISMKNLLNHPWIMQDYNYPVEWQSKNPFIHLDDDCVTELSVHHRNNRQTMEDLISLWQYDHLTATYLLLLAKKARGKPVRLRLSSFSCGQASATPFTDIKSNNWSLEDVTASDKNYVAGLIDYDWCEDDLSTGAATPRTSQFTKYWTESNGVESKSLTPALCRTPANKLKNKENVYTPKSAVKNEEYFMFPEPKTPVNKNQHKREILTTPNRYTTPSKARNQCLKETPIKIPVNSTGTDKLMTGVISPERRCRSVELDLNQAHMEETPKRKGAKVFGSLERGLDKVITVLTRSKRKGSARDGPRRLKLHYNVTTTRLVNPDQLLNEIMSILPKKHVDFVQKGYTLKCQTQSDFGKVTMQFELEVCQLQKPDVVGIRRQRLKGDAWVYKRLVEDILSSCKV
For experiment [10], the target named is Activated CDC42 kinase 1 (Homo sapiens) (UniProt Q07912). The experiment can be described thus: Inhibition of TNK2 (unknown origin) at 10 uM by Ambit Kinomescan binding assay.
In experiment [11] the target is T4, Serine/threonine-protein kinase Sgk3 (Homo sapiens) (UniProt Q96BR1).
T4 sequence (whole entry): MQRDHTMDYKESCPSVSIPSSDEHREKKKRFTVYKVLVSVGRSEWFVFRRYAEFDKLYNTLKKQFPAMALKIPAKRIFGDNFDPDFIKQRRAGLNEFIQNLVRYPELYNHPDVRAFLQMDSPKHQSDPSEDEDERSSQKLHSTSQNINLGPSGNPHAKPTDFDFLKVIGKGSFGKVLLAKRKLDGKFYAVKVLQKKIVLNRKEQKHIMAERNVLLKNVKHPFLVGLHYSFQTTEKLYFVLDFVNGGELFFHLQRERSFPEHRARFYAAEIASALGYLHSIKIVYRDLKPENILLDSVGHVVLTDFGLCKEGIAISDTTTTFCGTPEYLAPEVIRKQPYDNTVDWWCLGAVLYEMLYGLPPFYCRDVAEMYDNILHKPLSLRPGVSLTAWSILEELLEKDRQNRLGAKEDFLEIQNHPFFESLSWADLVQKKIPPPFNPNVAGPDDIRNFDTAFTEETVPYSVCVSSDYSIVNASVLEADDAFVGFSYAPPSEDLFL
In words: Inhibition of SGK3 Lys1 labeling site in human A-375 cells at 0.05 uM by KiNativ Profiling analysis relative to control. The class given is cell-based.

Experiment [12] concerns the target Mitogen-activated protein kinase kinase kinase kinase 4 (Homo sapiens, UniProt O95819). In words: Inhibition of ZC1/HGK K1 labeling site harbouring TGQLAAIKVMDVTEDEEEEIKLEINMLKK in human Huh-7 cells at 10 uM by KiNativ Profiling analysis relative to control. The class given is cell-based.
Experiment [13] concerns the target Tyrosine-protein kinase ABL (Homo sapiens) (UniProt P00519+P42684). The experiment can be described thus: Inhibition of ABL1/2 ACT labeling site in human Huh-7 cells at 1 uM by KiNativ Profiling analysis relative to control. The class given is cell-based.

Activity calls are given as the source filed them. No cut-off for these calls is given here.

Dual specificity protein kinase CLK1 (Homo sapiens), sequence (P49759 whole entry, looked up): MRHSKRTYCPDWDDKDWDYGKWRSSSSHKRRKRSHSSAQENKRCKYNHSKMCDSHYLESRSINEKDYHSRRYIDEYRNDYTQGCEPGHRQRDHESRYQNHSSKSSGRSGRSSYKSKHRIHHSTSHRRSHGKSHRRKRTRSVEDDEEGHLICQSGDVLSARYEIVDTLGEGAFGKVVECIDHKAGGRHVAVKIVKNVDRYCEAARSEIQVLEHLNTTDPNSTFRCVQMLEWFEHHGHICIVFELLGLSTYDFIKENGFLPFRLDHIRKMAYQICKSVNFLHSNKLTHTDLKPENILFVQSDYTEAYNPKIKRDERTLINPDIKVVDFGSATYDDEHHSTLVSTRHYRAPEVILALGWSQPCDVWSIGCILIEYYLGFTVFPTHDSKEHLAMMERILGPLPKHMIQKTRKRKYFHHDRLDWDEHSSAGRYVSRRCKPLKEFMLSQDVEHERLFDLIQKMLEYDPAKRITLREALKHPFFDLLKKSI
Microtubule-associated serine/threonine-protein kinase 4 (Homo sapiens), sequence (O15021 whole entry): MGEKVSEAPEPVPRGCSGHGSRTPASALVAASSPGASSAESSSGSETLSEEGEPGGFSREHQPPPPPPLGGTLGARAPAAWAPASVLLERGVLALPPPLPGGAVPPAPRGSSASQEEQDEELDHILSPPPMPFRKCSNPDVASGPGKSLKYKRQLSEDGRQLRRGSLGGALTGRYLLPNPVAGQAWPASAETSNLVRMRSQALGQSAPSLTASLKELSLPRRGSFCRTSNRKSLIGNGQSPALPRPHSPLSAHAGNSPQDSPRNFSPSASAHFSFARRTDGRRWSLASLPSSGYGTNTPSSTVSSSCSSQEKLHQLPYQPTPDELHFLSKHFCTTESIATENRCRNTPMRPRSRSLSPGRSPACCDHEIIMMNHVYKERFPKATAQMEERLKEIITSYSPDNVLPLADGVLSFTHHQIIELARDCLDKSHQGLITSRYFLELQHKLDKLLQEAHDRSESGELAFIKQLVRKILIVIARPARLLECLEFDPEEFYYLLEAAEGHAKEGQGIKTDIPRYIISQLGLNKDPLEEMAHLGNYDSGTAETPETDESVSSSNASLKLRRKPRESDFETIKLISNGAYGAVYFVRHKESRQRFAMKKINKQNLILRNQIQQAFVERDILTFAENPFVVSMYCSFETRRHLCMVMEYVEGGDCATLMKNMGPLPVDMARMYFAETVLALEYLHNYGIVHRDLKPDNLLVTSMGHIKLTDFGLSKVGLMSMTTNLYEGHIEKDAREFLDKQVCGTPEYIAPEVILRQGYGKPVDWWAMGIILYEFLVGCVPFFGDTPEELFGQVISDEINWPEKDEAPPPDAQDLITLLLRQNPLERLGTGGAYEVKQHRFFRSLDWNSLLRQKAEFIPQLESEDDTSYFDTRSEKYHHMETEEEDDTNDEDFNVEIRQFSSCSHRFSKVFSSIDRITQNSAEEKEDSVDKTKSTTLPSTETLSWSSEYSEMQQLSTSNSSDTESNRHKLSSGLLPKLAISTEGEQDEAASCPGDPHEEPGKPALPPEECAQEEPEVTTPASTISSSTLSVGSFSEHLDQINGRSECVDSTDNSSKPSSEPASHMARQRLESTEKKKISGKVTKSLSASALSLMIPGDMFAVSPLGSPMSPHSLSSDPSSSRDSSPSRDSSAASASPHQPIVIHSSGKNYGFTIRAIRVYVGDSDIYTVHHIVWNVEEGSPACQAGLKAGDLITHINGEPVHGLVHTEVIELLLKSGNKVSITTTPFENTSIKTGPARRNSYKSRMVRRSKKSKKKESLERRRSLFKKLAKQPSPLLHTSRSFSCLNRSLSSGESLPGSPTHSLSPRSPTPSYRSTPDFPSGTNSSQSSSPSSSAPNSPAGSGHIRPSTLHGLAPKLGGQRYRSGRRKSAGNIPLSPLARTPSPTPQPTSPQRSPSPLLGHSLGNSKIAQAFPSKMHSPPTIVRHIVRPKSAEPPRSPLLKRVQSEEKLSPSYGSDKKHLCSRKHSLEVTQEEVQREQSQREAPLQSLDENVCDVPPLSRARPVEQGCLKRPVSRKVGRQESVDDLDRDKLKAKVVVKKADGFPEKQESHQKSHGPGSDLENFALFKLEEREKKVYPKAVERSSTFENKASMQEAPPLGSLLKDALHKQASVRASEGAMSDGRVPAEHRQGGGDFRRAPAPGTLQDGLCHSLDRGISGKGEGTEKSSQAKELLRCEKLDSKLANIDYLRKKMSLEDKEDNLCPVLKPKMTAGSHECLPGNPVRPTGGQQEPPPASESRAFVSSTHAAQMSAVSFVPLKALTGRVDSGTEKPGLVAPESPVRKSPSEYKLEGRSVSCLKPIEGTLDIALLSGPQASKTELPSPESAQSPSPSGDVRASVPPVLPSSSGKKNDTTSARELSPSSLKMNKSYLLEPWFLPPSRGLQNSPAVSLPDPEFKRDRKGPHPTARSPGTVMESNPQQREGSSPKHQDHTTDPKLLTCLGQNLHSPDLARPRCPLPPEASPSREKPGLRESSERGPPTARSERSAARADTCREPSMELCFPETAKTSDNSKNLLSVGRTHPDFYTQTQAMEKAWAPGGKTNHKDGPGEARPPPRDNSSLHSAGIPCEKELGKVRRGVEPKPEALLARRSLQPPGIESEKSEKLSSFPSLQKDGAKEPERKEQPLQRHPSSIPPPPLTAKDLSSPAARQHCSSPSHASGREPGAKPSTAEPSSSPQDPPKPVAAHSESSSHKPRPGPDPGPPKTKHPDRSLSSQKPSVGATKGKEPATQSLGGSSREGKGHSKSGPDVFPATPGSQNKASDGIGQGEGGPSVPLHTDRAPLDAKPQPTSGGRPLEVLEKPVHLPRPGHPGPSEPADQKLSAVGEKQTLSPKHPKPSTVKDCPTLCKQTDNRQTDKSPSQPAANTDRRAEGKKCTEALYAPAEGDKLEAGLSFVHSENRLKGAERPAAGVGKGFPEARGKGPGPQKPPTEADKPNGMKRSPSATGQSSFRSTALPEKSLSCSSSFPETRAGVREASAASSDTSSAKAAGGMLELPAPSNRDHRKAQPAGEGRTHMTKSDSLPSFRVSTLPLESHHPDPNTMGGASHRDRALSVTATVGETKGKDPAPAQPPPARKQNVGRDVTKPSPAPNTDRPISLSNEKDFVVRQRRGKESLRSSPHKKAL

`CNc1cc(Oc2cc(C(=O)Nc3cc(N4CCN(C)CC4)cc(C(F)(F)F)c3)ccc2C)ncn1`: the inhibition in [1] was 2.5%; in experiment [2] it was -0.8%.

Regarding `CCN1CCN(Cc2ccc(NC(=O)c3ccc(C)c(/C=C/c4cnc5[nH]ccc5c4OC)c3)cc2C(F)(F)F)CC1`, the inhibition is 100% in experiment [3]; 27% in experiment [4]; 75% in experiment [5]; 28.7% in experiment [6]; -8.4% in experiment [7]. The residual activity in [8] was determined as 59%.

Consider `CCN1CCN(Cc2ccc(NC(=O)c3ccc(C)c(Oc4ccnc5[nH]ccc45)c3)cc2C(F)(F)F)CC1`, for which the inhibition result in experiment [9] and in [10] was “inactive” in each case. For the same compound, the figures for the inhibition in [11], in [12] and in experiment [13] were 3.5%, 75.4% and 44.3%, respectively.

These data come from ChEMBL document CHEMBL5696442, “Discovery of type II inhibitors of TGFβ-activated kinase 1 (TAK1) and mitogen-activated protein kinase kinase kinase kinase 2 (MAP4K2)” (J Med Chem, 2015).
